“And” between values parts separate entries of the source, which are not always exact repeats. Equal values may be shown once. In all, about 300,000 compounds went through this assay and about 4,400 (1.5%) were called active.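 Rule for the calls: active = mean inhibition across valid replicates above about 55% (limit read from the data); inconclusive = mean below that limit but half or more replicates reach it; inactive = mean below it, under half of replicates reach it.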 The entries come from a sample that favours actives as a whole. The source holds several records for some structures; these can differ, active in one and inactive in another.

The nature of this assay: Trypanosoma cruzi replication blockers in host cells – luminescence, NIH3T3 host cells, primary screen (AID 1885).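 Note: signal also drops with host cell toxicity which is not excluded here; 0% = plate median of DMSO wells and 100% = zero luminescence signal; higher percent means less beta-gal luminescence so fewer parasites.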 Conditions: T. cruzi beta-gal in NIH3T3, luminescence, 90 h; stronger effect = higher value; concentration not given here. The method, boiled down: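 Test system: β-gal T. cruzi (Tulahuen C4) inside NIH/3T3 cells / Quantity: 5,000 cells/well / Measured by: luminescence from GalScreen with 0.05% NP40, read after 60 min / Medium: DMEM plus 2% FBS / Measure: parasite load inhibition, % / Reagent: Tulahuen C4 trypomastigotes, 5000/well / Schedule: co-culture of at least 90 h after 3 h attachment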
What is called inhibition is the relative decrease from the control value, in per cent. As for `CCN1C(=O)[C@H]2[C@@H](c3ccc(-c4ccc(OC)cc4)cc3)N[C@@](Cc3ccccc3)(C(=O)OC)[C@H]2C1=O`, the inhibition was -3.65% (inactive). As for `Cc1cc(C)c(C)c(S(=O)(=O)N2CCN(C(=O)c3ccc4c(=O)n5c(nc4c3)CCC5)CC2)c1C`, the figure is -5.27% (inactive). For `CC(C)(C)S(=O)(=O)c1ccccc1-c1noc(-c2ccccc2)c1C(N)=O`, the inhibition is -8.06% (inactive). Take `O=C(OCCOCn1cc(Br)c(=O)[nH]c1=O)c1ccccc1`: the inhibition was -6.18% (inactive). For `O=C(Cc1ccc(S(=O)(=O)N2CCOCC2)s1)N1CCN(c2ccc(C(F)(F)F)cc2[N+](=O)[O-])CC1`, the inhibition is 31% (inactive). In the case of `COc1ccc(N2CC(NS(=O)(=O)c3ccc4ccccc4c3)CC2=O)cc1` (centres undefined), the inhibition was -4.61% (inactive). For `CCN1CCN(c2ccc(S(=O)(=O)N3CCCCC3)cc2NC(=O)Cc2c(Cl)cccc2Cl)CC1`, the inhibition is 65.7% (active). In the case of `CCCCn1c(N)c(N(CCC(C)C)C(=O)c2ccc(COc3ccccc3)o2)c(=O)[nH]c1=O`, the inhibition was 0.734% (inactive).

As to `Brc1cnc2ccccc2c1N1CCCCC1`, the inhibition is 0.276% (inactive). For `COc1ccccc1OCC(=O)Nc1ccccc1C(=O)NC1CC1`, the inhibition was -5.39% (inactive).

For `O=C(NCCNc1ccc([N+](=O)[O-])cc1)c1cccc2c(Br)cccc12`, the inhibition was 5.94% (inactive). Turning to `COc1ccc(C2c3[nH]c4ccccc4c3C[C@H]3C(=O)N(CC(C)C)CC(=O)N23)c(OC)c1` (some centres undefined), the inhibition is 9.19% (inactive). For the compound `CS(=O)(=O)c1ccc2nc(NC(=O)c3ccc(N4CCCC4=O)cc3)sc2c1`, the inhibition is 0.975% (inactive). `CCNS(=O)(=O)c1ccc(NC(=O)Nc2cccc(OC)c2)cc1`: the inhibition is -9.54% (inactive).

Consider `O=C(Nc1ccc(F)c([N+](=O)[O-])c1)C1CC(=O)N(Cc2ccccc2)C1` (centres undefined), for which the inhibition is 11.3% (inactive).

Take `Cn1c2ccccc2c(=O)c2c(=O)n(Cc3ccco3)c(COc3ccccc3)nc21`: the inhibition was 62.2% (active).

As for `Cn1c(CCN2CCCC2)nc2cc(NS(=O)(=O)c3ccccc3)ccc21`, the inhibition is 9.31% (inactive). Take `CC(=O)NCCC(=O)Nc1nc(-c2ccc3c(c2)OCCO3)cs1`: the inhibition is -11.7% (inactive).

`Cc1ccc(C)c(N2CCN(C(=O)CCCCCn3c(=S)[nH]c4ccc(N5CCOCC5)cc4c3=O)CC2)c1`: the inhibition was 56.8% (active). The figure for `CCCCN(CCCC)CCCNC(=O)CN1C(=O)COc2ccc(S(=O)(=O)N3CCC(C)CC3)cc21` is 10.4% (inactive); for `O=C(O)CCn1c(O)c(C=C2N=c3ccccc3=N2)sc1=S` it is -24.7% (inactive).

Regarding `O=C1[C@H]2[C@@H](c3ccc(F)cc3)N3C(=O)N(c4ccc(C(F)(F)F)cc4)C(=O)[C@@]3(Cc3ccccc3)[C@H]2C(=O)N1C1CCCCC1`, the inhibition was 36.5% (inactive). With `CCOc1ccc(C(=O)NCC(=O)N2CCCCCCC2)cc1OCC`, the inhibition was 17.5% (inactive).

Consider `OC(COc1ccc(Br)cc1)CN1CCCC1` (centres undefined), for which the inhibition was 10.2% (inactive).

Take `O=C(COC(=O)c1ccccc1Br)Nc1nnc(-c2ccccc2)o1`: the inhibition is 1.76% (inactive). In the case of `COc1ccc(NC(=O)CSc2nnc(Cc3ccccc3)c(=O)n2N)cc1`, the inhibition was -3.84% (inactive). For the compound `Cc1cccnc1NC(=O)c1cccc(S(=O)(=O)N2CCN(c3ccc(F)cc3)CC2)c1`, the inhibition was 13.5% (inactive). As for `COc1ccc(CCN(C)C(=O)C2CCCN(Cc3ccc(OC)c(OC)c3)C2)cc1OC` (centres undefined), the inhibition is 66.2% (active) and 34.7% (inactive). Take `COC(=O)c1c(C)cc(O)c(C)c1O`: the inhibition was -2.6% (inactive).

Consider `NC(=O)C1(N2CCCCC2)CCN(C2CC(=O)N(Cc3ccc(N4CCCC4=O)cc3)C2=O)CC1` (centres undefined), for which the inhibition was 7.91% (inactive).

In the case of `CN1CCN(c2ccc(NC(=O)c3ccccc3)cc2)CC1`, the inhibition was -2.93% (inactive). Take `COc1ccc(-c2cc(C(F)(F)F)nc(S(C)(=O)=O)n2)cc1OC`: the inhibition was 60.3% (active). For the compound `COc1ccc(C[C@H]2CN3C(=NC[C@H]3C)N2CCNC(=O)CCC2CCCCC2)cc1`, the inhibition was -4.54% (inactive). Regarding `COc1ccc(-c2cc(C(=O)N/N=C/c3cccnc3)c3ccccc3n2)c(OC)c1`, the inhibition is -3.19% (inactive). As for `COc1ccc(C2CC(c3ccc([N+](=O)[O-])cc3)=NN2C(C)=O)cc1` (centres undefined), the figure is 4.42% (inactive); as for `CCOC(=O)N1CCN(C(c2cccnc2)c2ccc3cccnc3c2O)CC1` (centres undefined), 30.1% (inactive); as for `Cc1nc(Nc2ccccc2F)c2nnn(Cc3ccccc3Cl)c2n1`, -8.04% (inactive). Take `C/[N+]([O-])=C\c1ccc([N+](=O)[O-])o1`: the inhibition was 67% (active). Take `CCOc1ccc2nc(N(CCN(C)C)C(=O)c3ccc4ccccc4c3)sc2c1`: the inhibition was 26.5% (inactive). In the case of `COC(=O)[C@]1(C)N[C@H](c2ccc(-c3ccc(Cl)c(Cl)c3)cc2)[C@@H]2C(=O)N(C)C(=O)[C@@H]21`, the inhibition was -12.4% (inactive).

Regarding `CCCCCCc1ccc(O)cc1O`, the inhibition was 63.7% (active). Consider `c1ccc(NCc2cccc3ccccc23)nc1`, for which the inhibition was 1.93% (inactive). Regarding `CCc1ccc2c(c1)C1(NN=C(c3ccccc3)S1)C(=O)N2` (centres undefined), the inhibition was 73% (active). For `COc1ccc(C(=O)N(CCN2CCOCC2)CC(=O)NC2CCCC2)cc1OC`, the inhibition was -3.29% (inactive). With `O=C(C1=C[C@H](C2CC2)C[C@H](OCc2ccc(CO)cc2)O1)N1CCN(Cc2ccccc2)CC1`, the inhibition was 59.7% (active). The figure for `O=C(COC(=O)c1c2c(nc3ccccc13)CCCC2)c1ccc(Br)s1` is -9.74% (inactive); for `COc1ccccc1CCNC(=O)CN1C(=O)NC2(CCCC2)C1=O` it is -8.97% (inactive). Regarding `CCCCNC(=O)N1CCCC(N(C)CCc2ccc(OC)c(OC)c2)C1` (centres undefined), the inhibition is 37.8% (inactive). Consider `O=C(Nc1ccc(S(=O)(=O)N2CCCC2)cc1Cl)C1=COCCO1`, for which the inhibition was -14.4% (inactive). As to `Oc1ccc2ccccc2c1N=Nc1nccs1`, the inhibition is 71.1% (active). For the compound `CCCNC(=O)c1c(Cl)cnn1-c1ccc(C)cc1`, the inhibition was -28% (inactive). The figure for `COC(=O)C1=CN(Cc2ccc(OC)c(OC)c2)C=C(C(=O)OC)C1c1cccs1` is 65% (active). Take `O=C(NC1CCCC1)C1CC(=O)N(c2ccc(F)cc2)C1` (centres undefined): the inhibition is 5.96% (inactive). For the compound `Cc1nnc(SCC(=O)N2c3ccccc3C(C)(c3ccc(Cl)cc3)CC2(C)C)s1` (centres undefined), the inhibition was 37.3% (inactive). With `CN1C2CCC1CC(NC(=O)c1ccc([N+](=O)[O-])cc1)C2` (centres undefined), the inhibition was 8.42% (inactive). As for `O=C(c1cc(C(=O)N2CCN(c3ccc(F)cc3)CC2)cc([N+](=O)[O-])c1)N1CCN(c2ccc(F)cc2)CC1`, the figure is 45.8% (inactive); as for `COC(=O)c1[nH]c2ccccc2c1NC(=O)CN1CCCc2ccccc21`, 67.6% (active). On to `COc1cc2ccccc2cc1C(=O)Nc1nc(C)c(C(C)=O)s1`, for which the inhibition was -2.79% (inactive). On to `COc1ccc(C)cc1S(=O)(=O)Nc1cccc(Cl)c1Cl`, for which the inhibition is 8.72% (inactive).

With `Cc1ccc(Cc2nnc(SCC(=O)Nc3ccccc3C)[nH]c2=O)cc1`, the inhibition was -3.22% (inactive). Consider `COc1ccc(-c2c(NC(=O)c3ccco3)oc3ccc(Cl)cc3c2=O)cc1`, for which the inhibition is -16.1% (inactive).

For the compound `Oc1c(C(c2ccccn2)N2CCOCC2)ccc2cccnc12` (centres undefined), the inhibition is 10.2% (inactive). As for `O=C1C(=O)N(CC2COc3ccccc3O2)c2ccccc21` (centres undefined), the inhibition was -17% (inactive).

In the case of `CCn1c(=O)c([N+](=O)[O-])c(NCc2ccc3c(c2)OCO3)c2ccccc21`, the inhibition is 24.6% (inactive). Regarding `CC(C)Oc1c(Br)cc(Br)cc1/C=N/NC(N)=S`, the inhibition was 66.9% (active). In the case of `CCOc1cnc(C(=O)NNC(=O)c2ccccc2Br)o1`, the inhibition was -24% (inactive). For `CCOc1ccc(OCc2cccc(C(=O)N(CC)CC)c2)cc1`, the inhibition was 14.3% (inactive). With `O=C1CN(C(=O)c2cc(F)cc(F)c2)c2ccccc2N1`, the inhibition is -7.57% (inactive). As to `COC(=O)C1=C[C@@H](C(=O)OC)[C@@H]2C3=C(C(=O)[C@]2(C)NC(=O)c2ccccc2)[C@H](C)n2c(=O)n(C)c(=O)n2[C@@H]3C1`, the inhibition was 11.2% (inactive). As for `COc1ccccc1OCCNC(=O)CCNC(=O)c1ccccc1Cl`, the figure is -10.4% (inactive); as for `Nn1c(SCc2ccccc2)nnc1C1CCCCC1`, 2.33% (inactive). On to `O=C(Nc1cc2c3c(c1)C1CCCC1CN3CC1CCCC21)c1ccc([N+](=O)[O-])cc1` (centres undefined), for which the inhibition was 82.1% (active). Turning to `Cc1cc(C)c(S(=O)(=O)n2cc(C(C)C(N)C(=O)O)c3ccccc32)c(C)c1` (centres undefined), the inhibition was -6.09% (inactive).

`CCCN(CC(=O)Nc1ccccc1OC)C(=O)CCC(=O)c1ccc(F)cc1`: the inhibition is 0.665% (inactive). Turning to `CCc1cccc(C)c1NC(=O)COC(=O)CNC(=O)c1cccs1`, the inhibition was -15.5% (inactive). As for `COc1cccc(N=c2oc3c(C)ncc(CO)c3cc2C(N)=O)c1`, the figure is 13.3% (inactive). `CN(C)CCCN(C(=O)c1ccc(S(=O)(=O)N2CCCCCC2)cc1)c1nc2cc3c(cc2s1)OCCO3`: the inhibition is 65.3% (active). `Cn1c(=O)n(C)c2cc(NS(=O)(=O)c3ccc(F)cc3)ccc21`: the inhibition is 2.2% (inactive). For the compound `Cc1cc(Nc2cc(N3CCN(C)CC3)nc(Sc3ccc(NC(=O)C4CC4)cc3)n2)n[nH]1`, the inhibition is 26.9% (inactive).

Regarding `CN1CCN(/N=C/c2ccc(-c3ccc([N+](=O)[O-])cc3)o2)CC1`, the inhibition was 59.9% (active). Consider `O=S(=O)(NC1CCCCC1N1CCN(c2ccccc2F)CC1)c1ccccc1` (centres undefined), for which the inhibition is 20.8% (inactive). For `COC(=O)C(C(=O)Nc1cccc(Cl)c1C)C1CCCC1` (centres undefined), the inhibition was -20.2% (inactive). The figure for `CN(C)CCN(C(=O)C1CCCCC1)c1nc2cc3c(cc2s1)OCO3` is 28.7% (inactive). With `CC(Nc1nc(N2CCOCC2)nc2ccccc12)c1ccccc1` (centres undefined), the inhibition was 31.7% (inactive).

`CCOC(=O)CC1C(=O)NCCN1c1nc2c(C)cccn2c(=O)c1/C=C1\SC(=S)N(C(C)CC)C1=O` (centres undefined): the inhibition is 25.7% (inactive). With `COCCCNC(=O)/C=C/c1ccc(OCc2c(F)cccc2Cl)cc1`, the inhibition is 19% (inactive).

As to `COC(=O)C1=C(C)Nc2ncnn2C1c1ccco1` (centres undefined), the inhibition is -1.94% (inactive).

On to `COc1ccc(-c2cc(C(=O)N(C)CC(=O)Nc3ccccc3Cl)c3ccccc3n2)cc1OC`, for which the inhibition was 9.44% (inactive). On to `CCCN(CCC)c1nc2c(C)cccn2c(=O)c1/C=C1/SC(=S)N(Cc2ccco2)C1=O`, for which the inhibition is 68.2% (active).

The values above are taken from PubChem BioAssay AID1885 (Broad Institute, 2009).
